PAX8 reporter = PAX8 transcriptional activity inhibition. inhibition, % at 12.6 µM. hit rate 1.2% among 360,000. RMG-I TPO-luciferase reporter, SteadyGlo, 24 h;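 active = mean replicate inhibition at least 60% with every replicate also reaching 60%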;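 also: luciferase light reporting Pax8 driven TPO promoter activity; plate controls were median of neutral control wells for no effect and mitoxantrone controls for full effect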
PGC1a acetyl inh = PGC1a acetylation modulation, inhibitor mode. U2OS PGC1a acetylation, AlphaScreen anti-acetyl-lysine; with virally co-expressed GCN5 acetyltransferase. hit rate 0.17% among 350,000. inhibition, % at 15.6 µM;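 active = every replicate shows inhibition of at least 40%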;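 also: 0% = neutral control wells and 100% = positive control wells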
FN deposition inh = fibronectin deposition inhibition | AH1F fibroblasts, Alexa488-fibronectin deposition fluorescence, overnight | inhibition, % at 12.6 µM | hit rate 0.086% among 350,000;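 active = mean inhibition across replicates of 30% or more, regardless of how many single replicates reach that level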;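 also: positive control wells lacked labelled fibronectin entirely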
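material = AH1F fibroblast monolayer depositing Alexa488-labelled fibronectin into matrix | amount = 10000 AH1F cells/well | buffer or medium = DMEM plus 2% serum, read in PBS | incubation = 1 h cell adhesion before compound, then overnight fibronectin incubation | detection = fluorescence at 485 nm excitation, 525 nm emission | evaluation = percent inhibition as loss of matrix-bound fibronectin fluorescence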
CFTR F508del cor = correctors of CFTR F508del function in bronchial epithelial cells | CFBE cells, YFP halide quenching; stimulated with forskolin plus potentiator P3; % fluorescence drop versus neutral controls | activity (quench increase), % at 7.58 µM | hit rate 0.36% among 350,000;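 active = mean added fluorescence quench of at least 8% versus neutral control, with both replicates also reaching 8%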;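 also: cells transiently co-express mutant CFTR-F508del with the halide-sensitive YFP; corrector assay measuring rescue of mutant channel to the surface after 24 h compound exposure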
HIV Env fusion = blocks HIV Env-driven cell-cell fusion | inhibition, % at 12.3 µM | HeLa-JRFL Env/CEM21 cell fusion, luciferase | hit rate 1.1% among 360,000;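 active = mean replicate inhibition score of at least 50 and every replicate individually at or above 50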;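 also: 0% = plate neutral controls and 100% = maraviroc near 300 nM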
EWS-Fli block = blocks EWS/Fli oncoprotein-driven transcription; A673 NR0B1-luciferase reporter, viability-normalised; inhibition, % at 12.6 µM; hit rate 0.67% among 350,000;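 active = mean inhibition of at least 50% after viability correction, with every replicate also passing that limit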;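 also: firefly luciferase signal divided by Alamar Blue viability fluorescence both relative to DMSO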
DNA binder FP = small molecule DNA binding by fluorescence polarization | AID 720586 | salmon sperm DNA acridine orange fluorescence polarization | AC35, µM (titrated, usually from 68 µM), for inactives: at the highest dose activity change, negative = DNA binding | shares compounds with EWS-Fli block | hit rate 2% among 640;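 active = fitted curve reaches a 35% signal fall AC35 below twice the sample's top valid tested dose, actives reach about 48 µM in these data; inactive = the rest, including activity in the rising direction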;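 also: lower polarization ratio signals compound binding to DNA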
The depositor's hits bear a star; ? = inconclusive; . = no result shown; [ ] = dose if it differs, or a comment. The list is not random: actives were taken first. Their share in the collection is about 2.3%.

SMILES	PAX8 reporter	PGC1a acetyl inh	FN deposition inh	CFTR F508del cor	HIV Env fusion	EWS-Fli block	DNA binder FP
CC(=NNc1ccc2ccccc2n1)c1ccccc1O	32	.	-10	3	18	74*	-15%
CCC(=O)N[C@@H]1C=C[C@H](CC(=O)NCC2CC2)O[C@@H]1CO	.	2	13	3	.	-7	.
O=C(C[C@@H]1C=C[C@@H](NC(=O)Nc2cc(F)ccc2F)[C@H](CO)O1)NCc1ccncn1	-18	-9	3	-1	2[16.7 µM]	4	.
CC(/C=N/NC(=O)c1nnn(-c2nonc2N)c1CN(C)C)=C\c1ccco1	15	3	-3	-1	14	8	.
O=C(Cn1ncc2c(=O)oc3ccccc3c21)N1CCC(N2CCCCC2)CC1	-21	-4	2	1	74*	0	.
COc1cc(/C=C/C(=O)/C=C(O)/C=C/c2ccc(O)c(OC)c2)ccc1O	1	.	0	-5	.	81*	30µM*
COCc1cc(C)nc2sc(C(=O)NCCO)c(-n3cccc3)c12	-10	.	.	-3	9	61*	-14%
C[C@@H]1CN([C@@H](C)CO)S(=O)(=O)c2ccc(C#CC(C)(C)O)cc2O[C@H]1CN(C)Cc1ccc(-c2ccccc2)cc1	.	9	6	-4	?	75*	-3%
COc1cc2c(cc1OC)CN1CCc3cc(OC)c(OC)cc3C1C2 (stereo not drawn)	.	5	.	-2	.	2	.
Cc1nn(-c2ccc(F)cc2)c2nc(N)c(C#N)c(-c3ccc(O)c(O)c3)c12	52	-9	8	4	13	57*	3%
CCS(=O)(=O)N1CCCCN2[C@@H](CO)[C@@H](c3ccc(C#CC(C)(C)O)cc3)[C@@H]2C1	12	8	.	0	.	-15	.
C[C@H]1CN([C@@H](C)CO)C(=O)Cc2cc(NC(=O)Cn3cnnn3)ccc2O[C@H]1CN(C)C(=O)Nc1ccc(F)cc1	-2	9	.	1	2[16.7 µM]	-5	.
CCS(=O)(=O)N1Cc2cc(C(=O)NCC3CC3)nc(-c3cccc(-c4cccnc4)c3)c2[C@H]1CCO	18	-19	10	2	.	2	.
CCc1ccc(/C=C2\SC(=S)N(CCCC(=O)N3CCN(C)CC3)C2=O)cc1	46	13	13	-2	27	69*	-24%
Cc1cc(C)cc(C(=O)NC(=S)Nc2ccc(Cc3ccncc3)cc2)c1	8	-15	.	.	-19	66*	-4%
Cc1c(CCOC(=O)CC23CC4CC(CC(C)(C4)C2)C3)sc[n+]1CC(=O)c1ccccc1	-7	.	-13	3	69*	76*	-4%
C[C@@H]1CN([C@@H](C)CO)S(=O)(=O)c2ccc(C3=CCCCC3)cc2O[C@H]1CN(C)C(=O)c1ccc(F)cc1	5	-8	.	2	-7[16.7 µM]	23	.
Cc1ccc(/C=N/Nc2ccnc3cc(Cl)ccc23)c(C)c1	11	.	12	-3	21	76*	-8%
N#CC1=C(N)Oc2cc(N)ccc2C1c1cccc(F)c1 (stereo not drawn)	25	-81	19	10*	-45	53*	-9%
COc1ccc(OC)c(-c2cc(C(F)(F)F)c3c(n2)sc2c(O)cc(=O)[nH]c23)c1	-3	.	.	.	2	89*	-9%
CC(C)CC#Cc1ccc([C@@H]2[C@@H](CO)N3CCCCN(S(=O)(=O)c4ccc(F)cc4)C[C@H]23)cc1	91*	-13	.	1	.	82*	-11%
O=C(N[C@@H]1C=C[C@@H](CC(=O)N2CCc3ccccc3C2)O[C@H]1CO)C1CCOCC1	.	4	.	-2	.	-16	.
COc1ccc(-c2cn(-c3ccc(OC)cc3)c3[n+]2-c2ccccc2CC3)cc1	92*	.	.	.	29	74*	-5%
CC(=O)NC[C@H]1[C@@H](c2ccc(C3=CCCC3)cc2)[C@@H](CO)N1C(=O)C1CC1	.	.	-4	2	.	.	.
O=c1cc(-c2ccccc2)oc2ccc3ccccc3c12	91*	-1	-6	1	-20	81*	13%
SMILES	PAX8 reporter	PGC1a acetyl inh	FN deposition inh	CFTR F508del cor	HIV Env fusion	EWS-Fli block	DNA binder FP
CC(=O)N1CC[C@@H]2[C@H](CO)Nc3ccc(-c4ccccc4)cc3[C@@H]21	-35	5	-10	-5	.	-10	.
Cc1ccc(C(=O)NC(C)c2ccc(-n3ccnc3)cc2)cc1S(=O)(=O)N1CCOCC1 (stereo not drawn)	-5	3	6	1	-8	6	.
COc1ccc(C2c3cc4c(cc3OC(NNC(N)=O)C2C)OCO4)cc1 (stereo not drawn)	.	-4	-6	2	19	50*	-9%
CCOc1ccc(NC(=O)c2ccc(F)c(S(=O)(=O)N3CCCC3)c2)cc1	15	-10	9	0	14	1	.
COc1cc2oc3cc(C#Cc4ccc(N)cc4)ccc3c(=O)c2cc1OC	29	-2	2	3	?	55*	1%
Cc1cc(C(=O)Nc2ccc3c(c2)C(=O)N(C)[C@H]2CC[C@H](CC(=O)NCc4ccc(-c5ccccc5)cc4)O[C@H]2CO3)no1	47	.	-2	.	?	20	.
COc1ccc(S(=O)(=O)N2CCCCN3[C@H](CO)[C@H](c4ccc(C#CCC(C)C)cc4)[C@H]3C2)cc1	21	-26	.	7	.	17	.
O=C(O)c1ccc(Oc2ccc(C(F)(F)F)cn2)cc1	4	-9	3	1	-16	2	.
CO[C@@H]1CN(C)C(=O)c2cc(NC(=O)CC(F)(F)F)ccc2OC[C@H](C)N(C(=O)C2CCOCC2)C[C@@H]1C	.	-9	8	3	.	-5	.
COC(=O)C[C@@H]1CC[C@@H]2[C@H](COc3ccc(NC(=O)c4cc(C)on4)cc3C(=O)N2C)O1	24	4	11	14*	.	60*	-15%
COC(=O)C[C@@H]1CC[C@@H]2[C@@H](COc3ccc(NC(=O)Nc4ccc(C#N)cc4)cc3C(=O)N2C)O1	-5	10	-6	0	29[16.7 µM]	78*	12%
COCCCNc1ccn2nc(-c3ccccc3)cc2n1	10	.	-8	-3	63*	57*	-9%
COc1ccc(NC(=O)c2sc3cc(C(F)(F)F)cnc3c2-c2cccs2)cc1	.	-6	.	.	.	.	.
COc1ccc([Si](C)(C)[C@H]2[C@H](CCO)O[C@@]3(C(=O)N(C)c4ccccc43)[C@@H]2C)cc1	18	-13	.	2	31[16.7 µM]	0	.
COc1ccc(C(=O)NCCNc2nc3cc(C)cc(C)c3cc2C#N)c(OC)c1	9	.	2	-3	-37	67*	-10%
COc1ccc(/C=C2/SC(=S)N(CCCC(=O)Nc3ccccc3C(=O)O)C2=O)cc1	38	.	9	-1	28	64*	0%
O=C(O)CN1C(=O)/C(=C\c2ccccc2OCc2ccc(Cl)cc2Cl)SC1=S	2	6	-4	3	35	59*	-6%
C/C=C/[C@@H](CC(=O)N1Cc2ccccc2C[C@H]1CO)[Si](C)(C)c1ccc(OC)cc1	.	-24	.	4	39[16.7 µM]	7	.
COc1ccc2c3c(n(C)c2c1)[C@H](CO)N(C(=O)Nc1ccc(F)cc1)CC31CCN(C(=O)NC2CCCC2)CC1	.	-5	.	0	.	6	.

High-throughput results: PubChem BioAssay, Broad Institute
